Most compounds without a hit are left out; they make up all but 3.3% or so of the library.
PRMT1 inh: PRMT1 (human) inhibition, primary screen | Q99873 | recombinant PRMT1, activity-based probe fluorescence polarization | inhibition, % at 2.79 µM | hit rate 1.3% among 370,000 | AID 652257;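 active means inhibition above about 21% made by adding two undisclosed values, limit read from the data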
Target sequence (Q99873 whole entry, looked up): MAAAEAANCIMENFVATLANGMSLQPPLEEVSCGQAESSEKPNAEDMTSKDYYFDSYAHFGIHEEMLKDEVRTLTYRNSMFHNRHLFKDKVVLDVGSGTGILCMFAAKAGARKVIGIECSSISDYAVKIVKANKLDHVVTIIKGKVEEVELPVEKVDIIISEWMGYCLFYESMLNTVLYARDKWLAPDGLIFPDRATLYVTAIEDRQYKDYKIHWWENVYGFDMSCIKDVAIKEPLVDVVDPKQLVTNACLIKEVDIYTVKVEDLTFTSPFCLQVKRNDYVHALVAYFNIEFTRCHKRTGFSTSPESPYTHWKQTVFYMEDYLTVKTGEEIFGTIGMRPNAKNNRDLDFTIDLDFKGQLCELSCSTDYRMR
SIAE primary: human SIAE inhibition, primary screen. Q9HAT2. SIAE FP-Rh probe binding, fluorescence polarization. inhibition, % at 9.66 µM. hit rate 0.69% among 370,000. AID 1053197;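 active means inhibition above a cutoff: mean of compounds within the control limits plus 3 SD of those, cut at about 17% in these data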;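 further: 0% = plate median of compound wells and 100% = probe without SIAE protein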
rCAG binder-1: binds r(CAG) RNA repeats; r(CAG) RNA repeat, TO-PRO-1 dye displacement fluorescence; inhibition, % at 3 µM; hit rate 1.3% among 370,000; AID 651821;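 active means inhibition above the plate cutoff, the mean of all test compounds on that plate plus 3 SD, cut at about 35% in these data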;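 further: 0% = DMSO alone and 100% = 100 µM mitoxantrone as full dye displacement; higher means more dye released from RNA so lower well fluorescence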
mABHD4 FP: inhibitors of mouse ABHD4. Q8VD66. purified mABHD4, FP-Rh probe fluorescence polarization. inhibition, % at 8.92 µM. hit rate 0.54% among 370,000. AID 720543;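 active means inhibition exceeding the mean over every tested compound plus 3 SD, cut at about 30% in these data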;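 further: 0% = plate median of compound wells and 100% = S159A mutant with DMSO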
Target sequence (Q8VD66 whole entry, looked up): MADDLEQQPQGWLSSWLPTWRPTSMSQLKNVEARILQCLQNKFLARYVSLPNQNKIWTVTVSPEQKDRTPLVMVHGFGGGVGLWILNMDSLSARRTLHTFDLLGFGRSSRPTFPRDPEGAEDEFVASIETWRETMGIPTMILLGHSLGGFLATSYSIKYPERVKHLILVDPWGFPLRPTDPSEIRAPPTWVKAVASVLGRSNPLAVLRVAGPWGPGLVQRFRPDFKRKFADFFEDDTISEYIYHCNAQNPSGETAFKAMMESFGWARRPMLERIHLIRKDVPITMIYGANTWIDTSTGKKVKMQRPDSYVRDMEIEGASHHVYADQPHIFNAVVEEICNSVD
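Material: mouse ABHD4 enzyme, wild type; Benchmarks: S159A mutant high control, sample median low control; Buffer or medium: HEPES pH 7.0, NaCl, Pluronic buffer; Signal: fluorescence polarization; Read-out: percent inhibition of probe binding, normalized to plate controls; Timing: pre-incubation 45 min, probe exposure 60 min, at 25 °C; Dosing: 8.92 µM, single dose.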
TCR CD3 inh: human TCR-CD3 binding inhibition | hit rate 0.37% among 360,000 | inhibition, % at 9.4 µM | TAMRA-labeled TCR probe fluorescence, biochemical | AID 651800; in the data active means inhibition above about 19%;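 further: recombinant mutant TCR 2C K166C tagged with TAMRA read by polarization; 0% = receptor in buffer alone and 100% = receptor with positive control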
rCAG binder conf: r(CAG) RNA repeat binding, confirmation; shares compounds with rCAG binder-1; inhibition, % at 3 µM; TO-PRO-1 dye displacement fluorescence; hit rate 70% among 4,300;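 active means inhibition above a per-plate cutoff, the mean inhibition of sample wells plus 3 SD, cut at about 35% in these data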;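 further: loss of TO-PRO-1 fluorescence as compound displaces dye from 1x1 AA loop RNA; 0% = DMSO only wells and 100% = 100 µM mitoxantrone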
dCAG dye counter: DNA CAG dye complex inhibition counter-screen; hit rate 94% among 4,300; inhibition, % at 3 µM; d(CAG) DNA oligo TO-PRO-1 dye displacement, fluorescence; shares compounds with rCAG binder-1;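 active means inhibition above its plate's cutoff, the mean test-well inhibition plus 3 SD, cut at about 4.8% in these data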;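 further: 0% = DNA dye mix with DMSO and 100% = 100 µM mitoxantrone; hits displace the dye from DNA and so lower well fluorescence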
DNA CAG DR: counter-screen for rCAG binders: inhibitors of DNA CAG TO-PRO-1 complex | shares compounds with rCAG binder-1 | DNA CAG/GTC duplex TO-PRO-1 dye displacement fluorescence | IC50, µM | hit rate 20% among 250 | AID 686960; in the data active means IC50 below about 10 µM
dCAG TOPRO ctr: DNA CAG dye complex inhibition, late stage dose response. shares compounds with rCAG binder-1. d(CAG) DNA duplex TO-PRO-1 dye displacement, fluorescence. IC50, µM. hit rate 80% among 30
rCAG binder-2: binds r(CAG) RNA repeats in late stage dose response; r(CAG) RNA TO-PRO-1 dye displacement, fluorescence; hit rate 100% among 30; shares compounds with rCAG binder-1; AID 720651; IC50, µM
An asterisk follows results filed as active; i = inactive; · = no result shown. Unless noted, how the calls were made is not given here.

SMILES	PRMT1 inh	SIAE primary	rCAG binder-1	mABHD4 FP	TCR CD3 inh	rCAG binder conf	dCAG dye counter	others
COC(=O)[C@]12C[C@H](CC(=O)NCCc3ccccc3OC)C(=O)N(Cc3cccc4ccccc34)C1=C[C@H](C(C)(C)C)O[C@@H]2C	-7.8	-7.8	7.5	-9.1	·	·	·
CC(C)c1ccc(C2c3[nH]c4ccccc4c3C[C@H]3C(=O)N(c4ccccc4C(=O)N4CCC[C@@H]4C(=O)O)C(=O)N23)cc1 (stereo partly specified)	0.6	-12.0	46.4*	7.1	1.8	70.7*	27.8*	DNA CAG DR=>29.9;dCAG TOPRO ctr=>29.9;rCAG binder-2=1.94*
COc1cc(/C=C/C(=O)O)cc(S(=O)(=O)Nc2cc(C(F)(F)F)ccc2N2CCOCC2)c1OC	9.7	5.1	41.0*	3.9	5.7	33.2	5.8*
Cc1nn(-c2ccccc2)c2sc(C(=O)O)cc12	3.8	-0.7	4.3	-9.9	2.5	·	·
CCC[C@H]1[C@@H](O)CC[C@@]23CCCN2C(=O)CCC[C@@H]13	3.6	-3.6	·	-4.8	·	·	·
O=C(O)c1cc(N/N=C/c2cccc3ccccc23)ccc1Cl	2.7	15.7	12.5	8.7	-4.2	·	·
Cc1oc2cc(O)cc(C)c2c(=O)c1-c1cnn(-c2ccccc2)c1	1.3	-34.1	6.7	-46.6	4.6	·	·
Cc1ccc(Nc2cc(C)nc3ccc(C)cc23)cc1	-0.3	-2.6	4.3	6.4	-5.0	·	·
Cc1cc(C)cc(NC(=O)CSc2ncc(S(=O)(=O)c3ccccc3)c(=O)[nH]2)c1	-3.3	8.8	60.9*	-10.1	5.7	46.5*	15.2*
COc1cc(/C=C2/C(=O)NN(c3ccc(Cl)cc3)C2=O)cc(Br)c1O	19.2	8.8	46.5*	23.8	-0.7	25.3	8.9*
O=C1CC(N2CCOCC2)C(=O)N1c1cc(Cl)cc(Cl)c1 (stereo unspecified)	6.9	1.0	10.5	-8.4	-5.7	·	·
CCN(CC)CCNC(=O)CSc1c2c(nc3cc(Cl)ccc13)CCCC2	14.0	-1.6	-6.3	3.1	-4.1	·	·
O=C(/C=C/c1cn(-c2ccccc2)nc1-c1ccccc1)Nc1ccc(C(=O)O)cc1	-1.7	-135.8	44.2*	-56.0	1.1	72.9*	34.2*	DNA CAG DR=7.72*;dCAG TOPRO ctr=i;rCAG binder-2=6.78*
COc1ccc(S[C@]2(C(=O)NC(C)C)CC(=O)N[C@@H]2c2ccc(OC)cc2)cc1	5.0	-3.1	0.1	-5.6	·	·	·
O=C(CC1S/C(=N/N=C/c2c[nH]c3ccccc23)NC1=O)Nc1ccccc1 (stereo unspecified)	2.3	-7.6	59.6*	-11.1	-4.6	44.6*	15.2*
O=C(O)c1cccc2c(-c3ccccc3)c(-c3ccccc3)[nH]c12	1.2	-0.5	77.4*	15.7	2.8	66.1*	22.9*
CCSCCc1nnc(NC(=O)Nc2cccc(C(F)(F)F)c2)s1	1.6	-7.1	38.0*	-12.4	0.6	27.3	19.5*
COc1ccccc1N(C)S(=O)(=O)c1ccc(C(=O)NCCCN2CCCC2=O)cc1	2.3	15.8	-1.6	3.3	-12.8	·	·
COc1ccc(C2CC(c3cccc(C(F)(F)F)c3)=NN2c2ccc(S(N)(=O)=O)cc2)cc1 (stereo unspecified)	-0.7	-1.0	6.0	-33.6	-4.0	·	·
NC(C(=O)O)C1ON=C(Cl)C1O (stereo unspecified)	0.1	8.8	40.8*	3.9	-3.3	3.0	2.7
COc1ccc(NC(=O)CSc2nc(O)cc(=O)n2-c2ccc(OC)cc2)cc1	0.5	-11.2	40.4*	-9.3	-4.0	13.1	4.5*
O=C(O)CSc1nc2sc3c(c2c(=O)n1Cc1ccccc1)CCCCC3	3.3	-3.9	52.7*	-14.1	-1.9	53.6*	17.0*
C=CCN1[C@@H](C)COc2cc(F)ccc2S1(=O)=O	2.9	5.5	0.7	7.2	·	·	·
O=C(NNC(=S)Nc1cccc(C(F)(F)F)c1)c1ccc(Cl)cc1Cl	-3.6	8.4	62.4*	-1.0	1.0	59.0*	20.9*
S=c1[nH]nc(-c2n[nH]c3c2CCC3)n1N=Cc1ccco1	11.7	13.6	3.5	9.6	·	·	·
SMILES	PRMT1 inh	SIAE primary	rCAG binder-1	mABHD4 FP	TCR CD3 inh	rCAG binder conf	dCAG dye counter	others
Cc1cc(C(C)(C)C)cc(S(=O)(=O)Nc2ccc(O)c(C(=O)O)c2)c1C	0.4	-3.0	56.8*	-16.8	-3.3	23.1	5.3*
CCOc1ccccc1C(=O)NCC(=O)NCC(C)(C)N1CCOCC1	-2.1	-1.7	0.6	-3.7	3.1	·	·
COc1ccc(NC(=O)Nc2cc(C)cc(C)c2)cn1	12.3	-2.4	-10.3	-3.4	-0.4	·	·
Nc1nnc(-c2ccco2)s1	10.3	6.4	-0.8	6.6	2.6	·	·
CCOc1ccc(-n2c(SCC(=O)Nc3ccc(S(=O)(=O)Nc4cc(C)nc(C)n4)cc3)nnc2-c2cccc(C)c2)cc1	-1.0	-10.9	47.4*	-27.8	·	46.7*	16.5*
COc1cc(C(c2c(C(=O)O)[nH]c3ccccc23)c2c(C(=O)O)[nH]c3ccccc23)ccc1OCc1ccccc1	-1.5	7.2	94.1*	50.2*	1.1	89.8*	67.7*
CCOC(=O)C1=C(C)N(C[C@@H]2CC[C@@H](Cc3ccc(-c4ccccc4)cc3)O2)C(=O)NC1c1ccc(C(F)(F)F)cc1 (stereo partly specified)	0.8	-15.0	1.9	-0.5	-5.0	·	·
O=C(Cn1cc(COc2ccc3ccccc3c2)nn1)NS(=O)(=O)c1cccc(OC(F)F)c1	3.1	-2.9	54.5*	-6.0	10.8	71.0*	23.5*	DNA CAG DR=9.27*

Source: PubChem (The Scripps Research Institute Molecular Screening Center)
